Our source for the Activity and IC50 values is ChEMBL document CHEMBL1152603, “Comparative molecular field analysis and synthetic validation of a hydroxyamide-propofol binding and functional block of neuronal voltage-dependent sodium channels” (Bioorg Med Chem, 2009).

Calls of active or inactive are those of the source. The calls are words filed in the database; no cut-off is given here.

Assay [1] is filed under the species Rattus norvegicus. Briefly: Inhibition of voltage-gated sodium channel in rat hippocampal neurons assessed as blocked of sodium current elicited at -10 mV for […] from holding potential -90 mV at 50 uM by patch clamp method. It counts as tissue-based. On the set-up: scale not given: the % may be the effect or the level left. The following applies: Hippocampus. The gist of the method: (§1)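 Hippocampi from E18 rat embryos were trypsin-dissociated and plated on poly-L-lysine coverslips, then kept over a glial monolayer in serum-free MEM with N2 for up to 4 weeks. Whole-cell patch clamp was used. Bath (mM): NaCl 30, choline Cl 110, TEA-Cl 30, CdCl2 0.1, pH 7.3. Cells were held at −90 mV for 5 min first. Tonic current block was measured at 50 μM (n=5–7), followed by washout.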

For assay [2], the species on record is Rattus norvegicus. Nature of the assay: Displacement of [3H]-BTX-B from neuronal voltage-gated sodium channel binding site 2 in rat hippocampal neurons at 40 uM. It counts as tissue-based. As to conditions: Hippocampus. An outline of the steps: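 Inhibition of specifically bound [3H]-BTX-B measured at a single concentration of 40 μM, run in duplicate, and expressed as percent inhibition.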

A short description of assay [3]: Displacement of [3H]-BTX-B from neuronal voltage-gated sodium channel binding site 2 in rat hippocampal neurons. It counts as tissue-based, Hippocampus.
The species named for assay [4] is Rattus norvegicus. Briefly: Inhibition of voltage-gated sodium channel in rat hippocampal neurons assessed as blocked of sodium current elicited at -10 mV for […] from holding potential -90 mV at 50 uM measured after washout by patch clamp method. The class given is tissue-based. The following applies: Hippocampus. The gist of the method: as §1

Regarding `CC(C)c1cc(CCCCC(O)(C(N)=O)C(F)(F)F)cc(C(C)C)c1O` (stereo unspecified), the Activity in the assay filed under Rattus norvegicus [1] stood at 59%; in the assay filed under Rattus norvegicus [2], 67.1%. The same molecule came in with an IC50 in assay [3] of 22 µM. Moreover, in the assay listed under Rattus norvegicus [4], the outcome was inactive. Turning to `CC(C)c1cc(C2(C(F)(F)F)NC(=O)NC2=O)cc(C(C)C)c1O` (stereo unspecified), the Activity in the assay listed under Rattus norvegicus [2] worked out at 55.1%. In the assay filed under Rattus norvegicus [2], `CC(C)c1cc(C(O)(C(N)=O)C(F)(F)F)cc(C(C)C)c1O` (stereo unspecified) had an Activity of 24.5%. In the assay listed under Rattus norvegicus [2], `CC(C)c1cc(CCCCCCC(O)(C(N)=O)C(F)(F)F)cc(C(C)C)c1O` (stereo unspecified) yielded an Activity of 71.4%. In assay [3], this molecule registered an IC50 of 5.7 µM. Besides, the outcome in the assay listed under Rattus norvegicus [4] was inactive.

In the assay filed under Rattus norvegicus [2], `NC(=O)C(O)(c1ccccc1)C(F)(F)F` (stereo unspecified) came in with an Activity of 6.8%. The same measure, in the same setting: then `CC(C)c1cccc(C(C)C)c1O`, with 16.6%.
